Experimental data reported in ChEMBL document CHEMBL1649179, “Pharmacokinetics of LB80331 and LB80317 following oral administration of LB80380, a new antiviral agent for chronic hepatitis B (CHB), in healthy adult subjects, CHB patients, and mice” (Antimicrob Agents Chemother, 2009).

How the values were obtained:
Plasma [1] = assay: Cmax in CD-1 mouse plasma assessed as (1-((2-amino-6-hydroxy-9H-purin-9-yl)methyl)cyclopropoxy)me at 30 mg/kg, po administered as single dose by LC-MS analysis; format: ADME, organism-based; design: dose 30 mg/kg, route oral; details: in vivo
In short: (§1)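 Male CD-1 mice given a single oral dose in 100% PEG 400. Samples extracted with perchloric acid and neutralized with ammonium bicarbonate. One aliquot assayed for the free analyte; the other treated with calf intestinal phosphatase to give the total including di-/triphosphates. Analysis by LC-MS/MS.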

Plasma [2] = assay: Half life in CD-1 mouse plasma assessed as (1-((2-amino-6-hydroxy-9H-purin-9-yl)methyl)cyclopropoxy)me at 30 mg/kg, po administered as single dose by LC-MS analysis; format: ADME, organism-based; design: dose 30 mg/kg, route oral; details: in vivo; in short: as §1
Homo sapiens [3] = assay: Half life in chronic hepatitis B virus infected patient assessed as (1-((2-amino-6-hydroxy-9H-purin-9-yl)methyl)cyclopropoxy)me at 240 mg, po qd for 4 weeks by LC-MS analysis; format: ADME, organism-based; details: in vivo, 672 h
In short: (§2)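 CHB patients (HBsAg/HBeAg positive), six per cohort, oral once daily for 4 weeks. Plasma sampled at steady state (weeks 2–4), predose and at 0.5, 1, 2, 3, 4, 6, 8 and 24 h postdose. Analysis by validated LC-MS/MS after protein-precipitation extraction with a stable-isotope internal standard; LLOQ 10 ng/ml for LB80317. Noncompartmental analysis gives Cmax, AUC0-24 and terminal t1/2.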

Homo sapiens [4] = assay: Tmax in chronic hepatitis B virus infected patient assessed as (1-((2-amino-6-hydroxy-9H-purin-9-yl)methyl)cyclopropoxy)me at 120 mg, po qd for 4 weeks by LC-MS analysis; format: ADME, organism-based; details: in vivo, 672 h
In short: (§3)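 Daily oral LB80380 was given to CHB patients over 4 weeks. Blood was drawn on day 1 and at steady state (weeks 2–4), predose and 0.5–24 h postdose. Plasma LB80331 (LLOQ 5 ng/ml) and LB80317 (LLOQ 10 ng/ml) were measured by LC-MS/MS after protein-precipitation extraction. Tmax was taken by noncompartmental analysis.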

Plasma [5] = assay: Tmax in CD-1 mouse plasma assessed as (1-((2-amino-6-hydroxy-9H-purin-9-yl)methyl)cyclopropoxy)me at 30 mg/kg, po administered as single dose by LC-MS analysis; format: ADME, organism-based; design: dose 30 mg/kg, route oral; details: in vivo
In short: (§4)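 Male CD-1 mice received 30 mg/kg orally in 100% PEG 400. Plasma and snap-frozen liver were taken from 3 mice per time point at 1, 2, 4, 6, 10, 24 and 36 h. Samples were extracted with perchloric acid and neutralized with ammonium bicarbonate. Free LB80331/LB80317 was measured directly by LC-MS/MS; total, including di- and triphosphates, was measured after calf intestinal phosphatase treatment.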

Plasma [6] = assay: AUC (0 to 36 hrs) in CD-1 mouse plasma assessed as (1-((2-amino-6-hydroxy-9H-purin-9-yl)methyl)cyclopropoxy)me at 30 mg/kg, po administered as single dose by LC-MS analysis; format: ADME, organism-based; design: time < 36 hr, dose 30 mg/kg, route oral; details: in vivo; in short: as §1
Liver [7] = assay: Cmax in CD-1 mouse liver assessed as (1-((2-amino-6-hydroxy-9H-purin-9-yl)methyl)cyclopropoxy)me at 30 mg/kg, po administered as single dose by LC-MS analysis; format: ADME, organism-based; design: dose 30 mg/kg, route oral; details: in vivo; in short: as §1
Liver [8] = assay: AUC (0 to 36 hrs) in CD-1 mouse liver assessed as di- and triphosphates of (1-((2-amino-6-hydroxy-9H-purin-9-yl)methyl)cyclopropoxy)me at 30 mg/kg, po administered as single dose by LC-MS analysis; format: ADME, organism-based; design: time < 36 hr, dose 30 mg/kg, route oral; details: in vivo; in short: as §1
Homo sapiens [9] = assay: Tmax in chronic hepatitis B virus infected patient assessed as (1-((2-amino-6-hydroxy-9H-purin-9-yl)methyl)cyclopropoxy)me at 60 mg, po qd for 4 weeks by LC-MS analysis; format: ADME, organism-based; details: in vivo, 672 h; in short: as §3
Liver [10] = assay: Half life in CD-1 mouse liver assessed as (1-((2-amino-6-hydroxy-9H-purin-9-yl)methyl)cyclopropoxy)me at 30 mg/kg, po administered as single dose by LC-MS analysis; format: ADME, organism-based; design: dose 30 mg/kg, route oral; details: in vivo; in short: as §1
Homo sapiens [11] = assay: AUC (0 to 24 hrs) in chronic hepatitis B virus infected patient assessed as (1-((2-amino-6-hydroxy-9H-purin-9-yl)methyl)cyclopropoxy)me at 120 mg, po qd for 4 weeks by LC-MS analysis; format: ADME, organism-based, Plasma; design: dose 120 mg, time < 24 hr, route oral; details: in vivo; in short: as §2
Plasma [12] = assay: AUC (0 to infinity) in CD-1 mouse plasma assessed as (1-((2-amino-6-hydroxy-9H-purin-9-yl)methyl)cyclopropoxy)me at 30 mg/kg, po administered as single dose by LC-MS analysis; format: ADME, organism-based; design: time infinity, dose 30 mg/kg, route oral; details: in vivo; in short: as §1
Homo sapiens [13] = assay: AUC (0 to 24 hrs) in chronic hepatitis B virus infected patient assessed as (1-((2-amino-6-hydroxy-9H-purin-9-yl)methyl)cyclopropoxy)me at 60 mg, po qd for 4 weeks by LC-MS analysis; format: ADME, organism-based, Plasma; design: time < 24 hr, dose 60 mg, route oral; details: in vivo; in short: as §2
Liver [14] = assay: Tmax in CD-1 mouse liver assessed as (1-((2-amino-6-hydroxy-9H-purin-9-yl)methyl)cyclopropoxy)me at 30 mg/kg, po administered as single dose by LC-MS analysis; format: ADME, organism-based; design: dose 30 mg/kg, route oral; details: in vivo; in short: as §4
Homo sapiens [15] = assay: Half life in chronic hepatitis B virus infected patient assessed as (1-((2-amino-6-hydroxy-9H-purin-9-yl)methyl)cyclopropoxy)me at 60 mg, po qd for 4 weeks by LC-MS analysis; format: ADME, organism-based; details: in vivo, 672 h; in short: as §2
Liver [16] = assay: Tmax in CD-1 mouse liver assessed as di- and triphosphates of (1-((2-amino-6-hydroxy-9H-purin-9-yl)methyl)cyclopropoxy)me at 30 mg/kg, po administered as single dose by LC-MS analysis; format: ADME, organism-based; design: dose 30 mg/kg, route oral; details: in vivo; in short: as §4
Liver [17] = assay: Half life in CD-1 mouse liver assessed as di- and triphosphates of (1-((2-amino-6-hydroxy-9H-purin-9-yl)methyl)cyclopropoxy)me at 30 mg/kg, po administered as single dose by LC-MS analysis; format: ADME, organism-based; design: dose 30 mg/kg, route oral; details: in vivo; in short: as §1
Homo sapiens [18] = assay: AUC (0 to 24 hrs) in chronic hepatitis B virus infected patient assessed as (1-((2-amino-6-hydroxy-9H-purin-9-yl)methyl)cyclopropoxy)me at 240 mg, po qd for 4 weeks by LC-MS analysis; format: ADME, organism-based, Plasma; design: time < 24 hr, dose 240 mg, route oral; details: in vivo; in short: as §2
Homo sapiens [19] = assay: Cmax in chronic hepatitis B virus infected patient assessed as (1-((2-amino-6-hydroxy-9H-purin-9-yl)methyl)cyclopropoxy)me at 30 mg, po qd for 4 weeks by LC-MS analysis; format: ADME, organism-based; design: dose 30 mg, route oral; details: in vivo, 672 h; in short: as §2
Homo sapiens [20] = assay: Half life in chronic hepatitis B virus infected patient assessed as (1-((2-amino-6-hydroxy-9H-purin-9-yl)methyl)cyclopropoxy)me at 30 mg, po qd for 4 weeks by LC-MS analysis; format: ADME, organism-based; details: in vivo, 672 h; in short: as §2
Homo sapiens [21] = assay: Cmax in chronic hepatitis B virus infected patient assessed as (1-((2-amino-6-hydroxy-9H-purin-9-yl)methyl)cyclopropoxy)me at 60 mg, po qd for 4 weeks by LC-MS analysis; format: ADME, organism-based; design: dose 60 mg, route oral; details: in vivo, 672 h; in short: as §2
Liver [22] = assay: Cmax in CD-1 mouse liver assessed as di- and triphosphates of (1-((2-amino-6-hydroxy-9H-purin-9-yl)methyl)cyclopropoxy)me at 30 mg/kg, po administered as single dose by LC-MS analysis; format: ADME, organism-based; design: dose 30 mg/kg, route oral; details: in vivo; in short: as §1
Liver [23] = assay: AUC (0 to infinity) in CD-1 mouse liver assessed as (1-((2-amino-6-hydroxy-9H-purin-9-yl)methyl)cyclopropoxy)me at 30 mg/kg, po administered as single dose by LC-MS analysis; format: ADME, organism-based; design: time infinity, dose 30 mg/kg, route oral; details: in vivo; in short: as §1
Homo sapiens [24] = assay: Half life in chronic hepatitis B virus infected patient assessed as (1-((2-amino-6-hydroxy-9H-purin-9-yl)methyl)cyclopropoxy)me at 120 mg, po qd for 4 weeks by LC-MS analysis; format: ADME, organism-based; details: in vivo, 672 h; in short: as §2
Homo sapiens [25] = assay: Cmax in chronic hepatitis B virus infected patient assessed as (1-((2-amino-6-hydroxy-9H-purin-9-yl)methyl)cyclopropoxy)me at 240 mg, po qd for 4 weeks by LC-MS analysis; format: ADME, organism-based; design: dose 240 mg, route oral; details: in vivo, 672 h; in short: as §2
Homo sapiens [26] = assay: Cmax in chronic hepatitis B virus infected patient assessed as (1-((2-amino-6-hydroxy-9H-purin-9-yl)methyl)cyclopropoxy)me at 120 mg, po qd for 4 weeks by LC-MS analysis; format: ADME, organism-based; design: dose 120 mg, route oral; details: in vivo, 672 h; in short: as §2
Liver [27] = assay: AUC (0 to 36 hrs) in CD-1 mouse liver assessed as (1-((2-amino-6-hydroxy-9H-purin-9-yl)methyl)cyclopropoxy)me at 30 mg/kg, po administered as single dose by LC-MS analysis; format: ADME, organism-based; design: time < 36 hr, dose 30 mg/kg, route oral; details: in vivo; in short: as §1
Homo sapiens [28] = assay: Tmax in chronic hepatitis B virus infected patient assessed as (1-((2-amino-6-hydroxy-9H-purin-9-yl)methyl)cyclopropoxy)me at 30 mg, po qd for 4 weeks by LC-MS analysis; format: ADME, organism-based; details: in vivo, 672 h; in short: as §3
Homo sapiens [29] = assay: Tmax in chronic hepatitis B virus infected patient assessed as (1-((2-amino-6-hydroxy-9H-purin-9-yl)methyl)cyclopropoxy)me at 240 mg, po qd for 4 weeks by LC-MS analysis; format: ADME, organism-based; details: in vivo, 672 h; in short: as §3
Liver [30] = assay: AUC (0 to infinity) in CD-1 mouse liver assessed as di- and triphosphates of (1-((2-amino-6-hydroxy-9H-purin-9-yl)methyl)cyclopropoxy)me at 30 mg/kg, po administered as single dose by LC-MS analysis; format: ADME, organism-based; design: time infinity, dose 30 mg/kg, route oral; details: in vivo; in short: as §1
Homo sapiens [31] = assay: AUC (0 to 24 hrs) in chronic hepatitis B virus infected patient assessed as (1-((2-amino-6-hydroxy-9H-purin-9-yl)methyl)cyclopropoxy)me at 30 mg, po qd for 4 weeks by LC-MS analysis; format: ADME, organism-based, Plasma; design: time < 24 hr, dose 30 mg, route oral; details: in vivo; in short: as §2

**Q.** `Nc1nc(O)c2ncn(CC3(OCP(=O)(O)O)CC3)c2n1` [LB80317] was tested. Which Cmax (Plasma [1]) did it give?
**A.** 0.6 µM

**Q.** And the t1/2 (Plasma [2])?
**A.** 8.6 h

**Q.** What about the t1/2 (Homo sapiens [3]) of the same compound?
**A.** 45 h

**Q.** What about the Tmax (Homo sapiens [4]) of the same compound?
**A.** 3 h

**Q.** And the Tmax (Plasma [5])?
**A.** 4 h

**Q.** And the AUC (Plasma [6])?
**A.** 6 µM·h

**Q.** What about the Cmax (Liver [7]) of the same compound?
**A.** 243 µM

**Q.** What about the AUC (Liver [8]) of the same compound?
**A.** 1883 µM·h

**Q.** And the Tmax (Homo sapiens [9])?
**A.** 8 h

**Q.** What about the t1/2 (Liver [10]) of the same compound?
**A.** 9.9 h

**Q.** And the AUC (Homo sapiens [11])?
**A.** 1017 ng·h/mL

**Q.** What about the AUC (Plasma [12]) of the same compound?
**A.** 6 µM·h

**Q.** What about the AUC (Homo sapiens [13]) of the same compound?
**A.** 433 ng·h/mL

**Q.** What about the Tmax (Liver [14]) of the same compound?
**A.** 1 h

**Q.** And the t1/2 (Homo sapiens [15])?
**A.** 62 h

**Q.** What about the Tmax (Liver [16]) of the same compound?
**A.** 1 h

**Q.** What about the t1/2 (Liver [17]) of the same compound?
**A.** 8.3 h

**Q.** And the AUC (Homo sapiens [18])?
**A.** 1449 ng·h/mL

**Q.** And the Cmax (Homo sapiens [19])?
**A.** 12 ng/mL

**Q.** And the t1/2 (Homo sapiens [20])?
**A.** 53 h

**Q.** And the Cmax (Homo sapiens [21])?
**A.** 21 ng/mL

**Q.** And the Cmax (Liver [22])?
**A.** 107 µM

**Q.** What about the AUC (Liver [23]) of the same compound?
**A.** 3353 µM·h

**Q.** And the t1/2 (Homo sapiens [24])?
**A.** 51 h

**Q.** What about the Cmax (Homo sapiens [25]) of the same compound?
**A.** 75 ng/mL

**Q.** And the Cmax (Homo sapiens [26])?
**A.** 49 ng/mL

**Q.** And the AUC (Liver [27])?
**A.** 3069 µM·h

**Q.** What about the Tmax (Homo sapiens [28]) of the same compound?
**A.** 6 h

**Q.** What about the Tmax (Homo sapiens [29]) of the same compound?
**A.** 4.5 h

**Q.** And the AUC (Liver [30])?
**A.** 2152 µM·h

**Q.** What about the AUC (Homo sapiens [31]) of the same compound?
**A.** 285 ng·h/mL
